From article PMC7499187 (CPT: Pharmacometrics & Systems Pharmacology, 2020)
Where “and” joins values, the source holds several entries; their conditions need not be identical. Equal values may be shown once. Read-outs that look alike come from different tables or passages of the source. One block for each compound: values may come before it.

Assays:
[1] = Noncompartmental analysis of absolute bioavailability study JPBS; format: in vivo, human
[2] = cited from earlier work
[3] = Simulated Day 1 and steady-state exposures in MONARCH 2; format: in vivo, human; details: MONARCH 2 and MONARCH 3, simulated exposures
Procedure, shortened: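 Breast cancer patients on endocrine therapy were grouped as East Asian (Japanese, Korean, Taiwanese) or non-East Asian. Each patient's post hoc parameters came from a mechanistic NONMEM model, with dosage averaged over the study. Simulations covered cycle 1 day 1 after the starting dose (150 or 200 mg) and steady state after 56 days of 12-hourly dosing. Read-outs were geometric mean (%CV) Cmax, Cmin and dosing-interval AUC for parent, M2, M20 and total actives.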

[4] = Semimechanistic population PK model; format: in vivo, human; details: for Absorption lag time / CLint to form M2 in liver / CLint to form M20 in liver / Central volume / Fraction of Fa absorbed via transit compartment / Fraction of dose entering gut compartment, Fa / MTT / Maximum rate of absorption, ka,max / Peripheral volume / Rate constant for formation of M2 from gut / Rate constant for formation of M20 from gut / Zero-order absorption duration / Diarrhea effect on Fa / Km / CLint of M2 in liver / CLint of M20 in liver: final population model; for Km: Km for saturable absorption
[5] = cited from earlier work; remark: listed apart in the source
[6] = format: in vivo, human; details: geometric mean (%CV)
Procedure, shortened: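 Semimechanistic nonlinear mixed-effect population PK model with gut and hepatic CYP3A metabolism and a well-stirred liver model. Individual post hoc parameters simulated single oral doses (200 mg; cycle 1 day 1 starting 150 or 200 mg). Parent AUC0−∞ = Dose×F/CL. […] Cmax was taken from predicted profiles. Results are geometric mean (%CV).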

[7] = NCA (200 mg), JPBS healthy subjects N = 8, geometric mean (%CV)
[8] = coadministration with clarithromycin (CYP3A inhibitor)
[9] = coadministration with rifampicin (CYP3A inducer)
[10] = Healthy subjects, 200 mg single oral dose, N = 65
[11] = JPBL (patients), 150 mg single oral dose, N = 326
[12] = JPBL (patients), 200 mg single oral dose, N = 142
[13] = JPBN (patients), 200 mg single oral dose, N = 132
[14] = Patients, 200 mg single oral dose, N = 421

- Hepatic clearance [1, 7]: 24.0 (27) L/h
- AUC(0-inf) ([1]; human, plasma, oral, 200 mg): 3.73 µg·h/mL
- Cmax ([1]; human, plasma, oral, 200 mg): 0.114 µg/mL
- bioavailability ([1]; human, plasma, oral, 200 mg): 44.8%
- effect of East Asian ethnicity on abemaciclib PK [3]: no effect
- effect of body weight on abemaciclib exposure ([4]; adults): no clinically significant effect
- difference in absorption parameters between the fasted state, a standard meal, and a high-fat meal ([4]; crossover food effect study): no significant difference
- Absorption lag time ([4]; Bootstrap median (95% CI)): 1.76 (1.69–1.80) h
- CLint to form M2 in liver ([4]; Bootstrap median (95% CI)): 235 (199–284) L/h
- CLint to form M20 in liver ([4]; Bootstrap median (95% CI)): 700 (627–775) L/h
- Central volume ([4]; Bootstrap median (95% CI)): 604 (563–635) L
- Fraction of Fa absorbed via transit compartment ([4]; Bootstrap median (95% CI)): 0.479 (0.453–0.507)
- Fraction of dose entering gut compartment, Fa ([4]; Bootstrap median (95% CI)): 0.882 (0.874–0.890)
- MTT ([4]; Bootstrap median (95% CI)): 1.52 (1.43–1.62) h
- Maximum rate of absorption, ka,max ([4]; Bootstrap median (95% CI)): 97.6 (85.0–111) µmol/h
- Peripheral volume ([4]; Bootstrap median (95% CI)): 152 (132–184) L
- Rate constant for formation of M2 from gut ([4]; Bootstrap median (95% CI)): 0.401 (0.366–0.432) /h
- Rate constant for formation of M20 from gut ([4]; Bootstrap median (95% CI)): 0.306 (0.276–0.339) /h
- Zero-order absorption duration ([4]; Bootstrap median (95% CI)): 3.04 (2.52–3.84) h
- Diarrhea effect on Fa ([4]; Bootstrap median (95% CI), logit parameter): −0.0079 (−1.29, 2.65 × 10^−7)
- Absorption lag time ([4]; Estimate (%SEE)): 1.74 h and 1.74 (0.538) h
- CLint to form M2 in liver ([4]; Estimate (%SEE)): 280 (0.436) L/h
- CLint to form M20 in liver ([4]; Estimate (%SEE)): 705 (0.421) L/h
- Central volume ([4]; Estimate (%SEE)): 588 (2.81) L
- Fraction of Fa absorbed via transit compartment ([4]; Estimate (%SEE)): 0.458 (0.336)
- Fraction of dose entering gut compartment, Fa ([4]; Estimate (%SEE)): 0.868 (0.0583)
- MTT ([4]; Estimate (%SEE)): 1.44 h and 1.44 (3.68) h
- Maximum rate of absorption, ka,max ([4]; Estimate (%SEE)): 91.1 µmol/h and 91.1 (3.96) µmol/h
- Peripheral volume ([4]; Estimate (%SEE)): 159 (0.421) L
- Rate constant for formation of M2 from gut ([4]; Estimate (%SEE)): 0.361 (0.479) /h
- Rate constant for formation of M20 from gut ([4]; Estimate (%SEE)): 0.284 (0.468) /h
- Zero-order absorption duration ([4]; Estimate (%SEE)): 3.18 h and 3.18 (10.3) h
- Diarrhea effect on Fa ([4]; Estimate (%SEE), on the logit parameter for Fa): −0.417 (7.99)
- clearance ([4]; human, plasma, oral): 380 mL/min
- Km ([4]; human, plasma, oral, Bootstrap median (95% CI)): 51.8 µM
- Km ([4]; human, plasma, oral, Estimate (%SEE)): 52.7 µM
- intrinsic ka (absorption rate constant) ([4]; in the absence of drug, metabolism-susceptible pathway): 1.73 h⁻¹
- absorbed amount absorbed via the zero-order route ([4]; in vivo): 54.2%
- dose either not absorbed or lost as other metabolites ([4]; in vivo): 13.2%
- total administered dose absorbed either as abemaciclib, M2, or M20 ([4]; in vivo): 86.8%
- typical total CLint of unbound abemaciclib that resulted in formation of M2 and M20 ([4]; in vivo): 985 L/h
- amount that results in half maximal absorption rate ([4]; saturable absorption from final transit compartment): 27 mg
- typical ka,max ([4]; saturable absorption from final transit compartment to liver): 46.2 mg/h
- Hepatic clearance [6, 10]: 23.8 (30.3) L/h
- Hepatic clearance [6, 11]: 25.1 (21) L/h
- Hepatic clearance [6, 12]: 26 (25.7) L/h
- Hepatic clearance [6, 13]: 24.3 (24.9) L/h
- Hepatic clearance [6, 14]: 21.8 (39.8) L/h
SMILES: CCN1CCN(Cc2ccc(Nc3ncc(F)c(-c4cc(F)c5nc(C)n(C(C)C)c5c4)n3)nc2)CC1 [Abemaciclib]
- parent drug renally excreted [2]: 3%
- mean terminal elimination half-life ([2]; in patients): approximately 24 hours
- median time to maximum plasma concentration ([2]; phase I cancer patient population): approximately 8 hours
- increase of abemaciclib AUC [5, 8]: 237%
- increase of abemaciclib Cmax [5, 8]: 30%
- reduction of abemaciclib area under the curve (AUC) [5, 9]: 95%
- reduction of abemaciclib maximum plasma concentration (Cmax) [5, 9]: 92%

- AUC0−∞ [1, 7]: 1450 (19) ng·h/mL
- Cmax [1, 7]: 31.7 (22) ng/mL
- Half-life [1, 7]: 72.6 (23) h
- CLint of M2 in liver ([4]; Bootstrap median (95% CI)): 241 (218–271) L/h
- CLint of M2 in liver ([4]; Estimate (%SEE)): 254 (2.06) L/h
- AUC0−∞ [6, 10]: 1690 (39.9) ng·h/mL
- Apparent hepatic clearance [6, 10]: 22.9 (28.4) L/h
- Cmax [6, 10]: 28.8 (36.1) ng/mL
- Half-life [6, 10]: 21.2 (25.8) h
- AUC0−∞ [6, 11]: 1640 (70.2) ng·h/mL
- Apparent hepatic clearance [6, 11]: 18.3 (49.9) L/h
- Cmax [6, 11]: 33.6 (70.4) ng/mL
- Half-life [6, 11]: 17.2 (65.1) h
- AUC0−∞ [6, 12]: 1820 (72) ng·h/mL
- Apparent hepatic clearance [6, 12]: 20.9 (48.1) L/h
- Cmax [6, 12]: 40.2 (73.9) ng/mL
- Half-life [6, 12]: 16 (73.6) h
- AUC0−∞ [6, 13]: 1620 (55.0) ng·h/mL
- Apparent hepatic clearance [6, 13]: 23.9 (35.3) L/h
- Cmax [6, 13]: 26.9 (54.7) ng/mL
- Half-life [6, 13]: 21.3 (73.5) h
- AUC0−∞ [6, 14]: 1790 (71.6) ng·h/mL
- Apparent hepatic clearance [6, 14]: 21.5 (54.3) L/h
- Cmax [6, 14]: 30.3 (75.7) ng/mL
- Half-life [6, 14]: 19.3 (65.4) h
SMILES: Cc1nc2c(F)cc(-c3nc(Nc4ccc(CN5CCNCC5)cn4)ncc3F)cc2n1C(C)C [M2]

- AUC0−∞ [1, 7]: 3260 (26) ng·h/mL
- Cmax [1, 7]: 55.7 (26) ng/mL
- Half-life [1, 7]: 35.3 (16) h
- CLint of M20 in liver ([4]; Bootstrap median (95% CI)): 454 (417–489) L/h
- CLint of M20 in liver ([4]; Estimate (%SEE)): 431 (2.00) L/h
- AUC0−∞ [6, 10]: 3450 (34.4) ng·h/mL
- Apparent hepatic clearance [6, 10]: 23.9 (23.7) L/h
- Cmax [6, 10]: 49.1 (32.5) ng/mL
- Half-life [6, 10]: 20.3 (21.3) h
- AUC0−∞ [6, 11]: 2870 (69.6) ng·h/mL
- Apparent hepatic clearance [6, 11]: 22.5 (44.3) L/h
- Cmax [6, 11]: 59.3 (78.7) ng/mL
- Half-life [6, 11]: 14 (62.5) h
- AUC0−∞ [6, 12]: 3020 (72.8) ng·h/mL
- Apparent hepatic clearance [6, 12]: 25.8 (43.3) L/h
- Cmax [6, 12]: 66.1 (82.8) ng/mL
- Half-life [6, 12]: 13 (70.1) h
- AUC0−∞ [6, 13]: 2750 (55.0) ng·h/mL
- Apparent hepatic clearance [6, 13]: 26.2 (33.5) L/h
- Cmax [6, 13]: 39.4 (56.0) ng/mL
- Half-life [6, 13]: 19.4 (72.7) h
- AUC0−∞ [6, 14]: 3240 (74.7) ng·h/mL
- Apparent hepatic clearance [6, 14]: 23.7 (52.1) L/h
- Cmax [6, 14]: 48.8 (83.0) ng/mL
- Half-life [6, 14]: 17.5 (62.5) h
SMILES: CCN1CCN(Cc2ccc(Nc3ncc(F)c(-c4cc(F)c5nc(CO)n(C(C)C)c5c4)n3)nc2)CC1 [M20]
